Where two headings read alike, the source gives them in different places.

Series [1] addresses T1, SgvP (Streptomyces griseoviridis, UniProt R9USI6). The series can be described thus: Type I binding spectra, titration of SgvP with 2.
Series [2] addresses T1, SgvP. The class given is biochemical. The following applies: Fdx/Fdr, Opt13, NADP+, TCEP, no apparent intermediates detected. The gist of the method:
(§1)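 Reactions were run under standard conditions, with a control reaction lacking P450. Peaks containing m/z 496 and m/z 512 were taken as singly- and doubly-oxidized by-products.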

The target in series [3] is T1, SgvP. The series can be described thus: In vitro reconstitution of C–S bond formation, SgvP with CamB/CamA. As to conditions: CamB/CamA as redox partners, relative to Fdx/Fdr. In kind it is biochemical.
Series [4] deals with SgvP-RhFRed. The series can be described thus: Enzymatic reaction with SgvP-RhFRed chimera. The class given is biochemical, Streptomyces griseoviridis. As to conditions: NADP+, Opt13 for NADPH regeneration; without TCEP; LC-MS.
Series [5] has as its system FNS2. Nature of the series: Activity of homolog P450-RhFRed chimera FNS2. The class given is biochemical. The following applies: cell lysates, range of conditions.
The subject of series [6] is NK82. Nature of the series: Activity of homolog P450-RhFRed chimera NK82. The class given is biochemical. The following applies: cell lysates, range of conditions.
Series [7] relates to YY64. Nature of the series: Activity of homolog P450-RhFRed chimera YY64. In kind it is biochemical. The following applies: cell lysates, range of conditions.
Series [8] deals with SgvP P237T. The series can be described thus: Enzymatic reaction with SgvP mutant P237T. The class given is biochemical, Streptomyces griseoviridis. As to conditions: substrate 2; same reaction conditions as wild-type SgvP.
For series [9], the system named is SgvP P237T with A238 mutated to threonine. The series can be described thus: Enzymatic reaction with SgvP double mutant P237T, A238 to threonine. As to conditions: substrate 2; P237T activity partially rescued by mutating A238 to threonine. In kind it is biochemical, Streptomyces griseoviridis.
The test system of series [10] is SgvP L337F. The series can be described thus: Enzymatic reaction with SgvP mutant L337F. In kind it is biochemical, Streptomyces griseoviridis. The following applies: substrate 2; same reaction conditions as wild-type SgvP. The gist of the method:
as §1

The subject of series [11] is SgvP mutants. Nature of the series: LC-MS by-product analysis of reactions with SgvP mutants. The class given is biochemical, Streptomyces griseoviridis. The following applies: singly- (m/z = 496) and doubly-oxidized (m/z = 512) by-products, substrate 2. The gist of the method: as §1
Series [12] is described as follows: Stability under air at ambient temperature. The following applies: two weeks. The class given is physicochemical.
Series [13] in a line: Stability in aqueous buffer. The class given is physicochemical.
A short description of series [14]: Behavior toward chemical oxidants. In kind it is physicochemical.

Turning to pre-griseoviridin [compound 2], in series [1] (SgvP incubated with various concentrations of 2), the binding spectrum type result is “characteristic type I binding spectrum”. Moreover, the “Kd relative to that of TleB (fold lower)” value in series [1] (SgvP–2 Kd lower than TleB Kd) is reported as 2.5 fold. Moreover, in series [1] (SgvP–2 Kd vs PtmO5 Kd), the “Kd relative to that of PtmO5” value was “one order of magnitude higher”. The “λmax after shift on binding of 2” value in series [1] (type I binding spectrum, λmax shifted from 421 nm) came out at 386 nm. Moreover, the “conversion to griseoviridin (1)” value is listed as “nearly full conversion to griseoviridin (1) in approximately three hours” in series [2] and “Analogous results” in [3]. Further, the “product of incubation with SgvP-RhFRed” value in series [4] was “yielded only disulfide”. Further, the “activity of homolog chimera with 2” value in [5], in [6] and in series [7] was “none of the homologs exhibited any activity” each time. For the same substance, the “NMR yield of griseoviridin” value in series [8] was 7%; in series [9], 25%. Moreover, the “activity relative to wild-type enzyme” value in series [10] was “comparable – if not slightly enhanced – activity to the wild-type enzyme”. For the same substance, in [11], the by-products formed entry is on record as “several oxidized by-products had formed”. Further, the “stability: degradation” value in [12] is listed as “remarkably stable, with no discernable degradation even after two weeks”. Besides, the “disulfide formation with TCEP” value in [13] (TCEP added to the reaction mixture as a reductant) is “disulfide formation was effectively prevented”. Moreover, in series [13] (aqueous conditions, exposure to oxygen, no TCEP, LC-MS), the “product in absence of SgvP-RhFRed or in buffer and co-solvent alone” value is on record as “disulfide as the only product”. Moreover, the “production of 1 with chemical oxidants” value in series [14] (mCPBA or basic H2O2) is listed as “we did not observe the production of 1”. Further, the “outcome of treatment with mCPBA” value in [14] (mCPBA, crude NMR, sulfinic and sulfonic acids of 2 tentatively detected by LC-MS) is listed as “intractable mixture”. The “outcome of treatment with basic H2O2” value in series [14] (series of basic hydrogen peroxide conditions) was “ester hydrolysis, S-oxidation, or broad degradation”.

The record behind these values is PMC12239663 (Journal of the American Chemical Society, 2024).
